Measured values from ChEMBL document CHEMBL1157476, “A novel class of cycloalkano[b]pyridines as potent and orally active opioid receptor-like 1 antagonists with minimal binding affinity to the hERG K+ channel” (J Med Chem, 2008).
Blank lines part the entries; values can stand above or below the compound they belong to. The source made the active and inactive calls. The rule behind the calls is not given here.

Tests used:
Mus musculus [1] = assay: Inhibition of ORL1 agonist-induced hypolocomotion in mouse at 3 mg/kg, sc; format: functional, organism-based; parameters: dose 3 mg/kg
physchem [2] = conditions: buffer, pH 7.4
Nociceptin receptor [3] = biological target: T1, Nociceptin receptor (Homo sapiens, UniProt P41146); assay: Antagonist activity at human ORL1 expressed in CHO cells assessed as effect on nociceptin-induced GTPgammaS binding; format: functional, cell-based
T1 sequence (P41146 whole entry): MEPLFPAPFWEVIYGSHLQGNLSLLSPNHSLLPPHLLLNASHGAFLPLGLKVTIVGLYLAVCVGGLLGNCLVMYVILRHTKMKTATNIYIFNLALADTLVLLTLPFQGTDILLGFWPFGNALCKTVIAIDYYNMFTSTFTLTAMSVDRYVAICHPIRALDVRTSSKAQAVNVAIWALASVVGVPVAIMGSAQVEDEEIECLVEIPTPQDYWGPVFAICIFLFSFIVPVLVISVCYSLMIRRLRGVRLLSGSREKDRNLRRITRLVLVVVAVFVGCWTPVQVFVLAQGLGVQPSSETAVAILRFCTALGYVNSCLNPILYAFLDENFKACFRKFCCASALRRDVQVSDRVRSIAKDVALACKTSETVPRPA

Nociceptin receptor [4] = biological target: T1, Nociceptin receptor; assay: Displacement of [125I][Tyr14]nociceptin from human ORL1 expressed in CHO cells; format: cell-based
Canis familiaris [5] = assay: Cardiovascular activity in anesthetized dog assessed as corrected QT interval at 1 mg/kg, iv dosed for 10 mins measured after 20 mins relative to baseline; format: functional, Canis lupus familiaris
Outline: (§1)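 Isoflurane-anesthetized dogs (n = 1 or 3) given cumulative iv doses as saline solutions, each infused over 10 min; 2 and 7 mg/kg doses given 20 min after the prior administration. QTc measured at 0, 10 and 20 min after dosing, expressed as percent change from baseline for each dog. Peak plasma levels taken after each dose.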

Canis familiaris [6] = assay: Cardiovascular activity in anesthetized dog assessed as corrected QT interval at 2 mg/kg, iv dosed for 10 mins measured after 20 mins relative to baseline; format: functional, Canis lupus familiaris; outline: as §1
Canis familiaris [7] = assay: Cardiovascular activity in anesthetized dog assessed as corrected QT interval at 7 mg/kg, iv dosed for 10 mins measured after 20 mins relative to baseline; format: functional, Canis lupus familiaris; outline: as §1
[8] = AUC (0 to infinity) in Sprague-Dawley rat at 3 mg/kg, iv; format: ADME, organism-based; parameters: time infinity, dose 3 mg/kg, route intravenous; conditions: plasma
Outline: (§2)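 Fasted Sprague-Dawley rats (n = 3) received a single intravenous dose. Plasma exposure was expressed as AUC from zero to infinity, in µM·h. The same study also yielded clearance, half-life and steady-state volume of distribution, with oral dosing run in parallel.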

[9] = Volume of distribution at steady state in Sprague-Dawley rat at 3 mg/kg, iv; format: ADME, organism-based; parameters: dose 3 mg/kg, route intravenous; conditions: in vivo, read-out: Vdss
Outline: (§3)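 Fasted Sprague-Dawley rats (n = 3) given an intravenous solution in water at 3 or 0.65 mg/kg; plasma pharmacokinetic parameters from the IV arm.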

in vivo [10] = conditions: dog, plasma, iv, 2 mg/kg
[11] = Bioavailability in Sprague-Dawley rat at 10 mg/kg, iv; format: ADME, organism-based; conditions: in vivo, po, in the assay text read “po” for “iv”
Outline: (§4)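 Fasted Sprague-Dawley rats (n = 3) dosed orally as a solution in water (10 or 3 mg/kg), with matching intravenous arms at 3 or 0.65 mg/kg; F from oral versus IV exposure.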

physchem [12] = assay: physchem
[13] = Metabolic stability in cryopreserved human hepatocyte after 30 mins; format: ADME, cell-based; conditions: cryopreserved human hepatocytes, read-out: Stability
Outline: (§5)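 Compound incubated 30 min with rat hepatocytes or cryopreserved human hepatocytes; percent parent remaining reported; rat as mean of duplicates, human as mean of three experiments.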

[14] = Plasma clearance in Sprague-Dawley rat at 3 mg/kg, iv; format: ADME, organism-based; parameters: dose 3 mg/kg, route intravenous; outline: as §3
in vivo [15] = conditions: dog, plasma, iv, 1 mg/kg
in vivo [16] = conditions: dog, plasma, iv, 7 mg/kg
[17] = Half life in Sprague-Dawley rat at 3 mg/kg, iv; format: ADME, organism-based; parameters: dose 3 mg/kg, route intravenous; conditions: in vivo; outline: as §3
[18] = Metabolic stability in rat hepatocyte after 30 mins; format: ADME, cell-based; conditions: rat hepatocytes, read-out: Stability; outline: as §5
Plasma = conditions: dog, in vivo, iv, 1 mg/kg, 20 min
[19] = Bioavailability in Sprague-Dawley rat at 3 mg/kg, iv; format: ADME, organism-based; conditions: in vivo, po, in the assay text read “po” for “iv”; outline: as §4
[20] = Plasma clearance in Beagle dog at 1 mg/kg, iv; format: ADME, organism-based, Canis lupus familiaris; parameters: dose 1 mg/kg, route intravenous
Outline: (§6)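 Fasted Beagle dogs (n = 3) given 1 mg/kg intravenously; plasma pharmacokinetic parameters derived from the IV arm.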

[21] = Bioavailability in Beagle dog at 3 mg/kg, po; conditions: in vivo
[22] = Plasma concentration in rat at 10 mg/kg, po after 1 hrs; format: ADME, organism-based; parameters: dose 10 mg/kg, route oral
Outline: (§7)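 Oral dose 10 mg/kg; plasma and brain collected 1 h after administration and drug concentrations measured, n = 3 per group.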

Mu-type opioid receptor = Mu-type opioid receptor (Homo sapiens, UniProt P35372); assay: Displacement of [3H]diprenorphin from human cloned mu opioid receptor expressed in CHO cells; format: cell-based
Sequence of Mu-type opioid receptor (P35372 whole entry): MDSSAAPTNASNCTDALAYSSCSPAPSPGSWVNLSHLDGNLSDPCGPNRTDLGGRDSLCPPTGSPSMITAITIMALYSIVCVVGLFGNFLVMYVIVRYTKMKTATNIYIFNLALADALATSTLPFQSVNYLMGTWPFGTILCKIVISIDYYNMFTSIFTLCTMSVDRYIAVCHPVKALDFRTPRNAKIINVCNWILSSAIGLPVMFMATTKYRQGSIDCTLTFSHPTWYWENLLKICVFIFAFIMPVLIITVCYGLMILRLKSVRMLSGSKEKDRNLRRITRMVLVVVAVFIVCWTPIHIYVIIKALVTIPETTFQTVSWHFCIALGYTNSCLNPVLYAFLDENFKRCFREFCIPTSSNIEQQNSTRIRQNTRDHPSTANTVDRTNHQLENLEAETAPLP
Outline: (§8)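 Radioligand displacement from CHO cells stably expressing cloned human receptors: [3H]diprenorphin for mu, [3H]U-69593 for kappa, [3H][D-Ala2,D-Leu5]enkephalin for delta; IC50; three independent determinations, each in duplicate.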

Rattus norvegicus = assay: AUC (0 to infinity) in Sprague-Dawley rat at 0.65 mg/kg, iv; format: ADME, organism-based, Plasma; parameters: time infinity, dose 0.65 mg/kg, route intravenous; conditions: in vivo; outline: as §2
[23] = biological target: Kappa-type opioid receptor (Homo sapiens, UniProt P41145); assay: Displacement of [3H]U69593 from human cloned kappa opioid receptor expressed in CHO cells; format: cell-based; outline: as §8
Sequence of Kappa-type opioid receptor (P41145 whole entry): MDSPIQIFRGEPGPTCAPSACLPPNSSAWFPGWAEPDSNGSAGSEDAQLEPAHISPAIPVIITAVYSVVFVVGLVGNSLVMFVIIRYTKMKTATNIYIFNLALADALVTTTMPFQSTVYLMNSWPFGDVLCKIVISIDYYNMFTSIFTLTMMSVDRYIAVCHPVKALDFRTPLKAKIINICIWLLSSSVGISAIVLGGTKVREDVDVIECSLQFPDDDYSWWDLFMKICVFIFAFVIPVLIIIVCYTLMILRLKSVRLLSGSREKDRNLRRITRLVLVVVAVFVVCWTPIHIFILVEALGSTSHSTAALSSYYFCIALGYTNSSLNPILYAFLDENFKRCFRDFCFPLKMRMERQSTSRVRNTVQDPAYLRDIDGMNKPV

[24] = biological target: Delta-type opioid receptor (Homo sapiens, UniProt P41143); assay: Displacement of [3H][D-Ala2,D-Leu5]enkephalin from human cloned delta opioid receptor expressed in CHO cells; format: cell-based; outline: as §8
Sequence of Delta-type opioid receptor (P41143 whole entry): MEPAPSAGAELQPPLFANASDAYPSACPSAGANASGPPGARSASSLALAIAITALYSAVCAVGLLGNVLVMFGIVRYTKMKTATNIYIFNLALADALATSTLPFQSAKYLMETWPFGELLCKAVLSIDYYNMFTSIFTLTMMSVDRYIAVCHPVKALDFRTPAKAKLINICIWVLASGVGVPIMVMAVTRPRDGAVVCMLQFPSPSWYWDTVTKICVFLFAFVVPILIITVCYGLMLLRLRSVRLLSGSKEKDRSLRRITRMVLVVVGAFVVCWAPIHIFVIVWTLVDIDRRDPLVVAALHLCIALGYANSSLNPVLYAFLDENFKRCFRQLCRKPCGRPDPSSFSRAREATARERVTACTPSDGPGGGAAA

[25] = AUC (0 to infinity) in Beagle dog at 1 mg/kg, iv; format: ADME, organism-based, Canis lupus familiaris; parameters: time infinity, dose 1 mg/kg, route intravenous; conditions: plasma; outline: as §6
Brain = assay: Drug level in rat brain at 10 mg/kg, po after 1 hrs; format: ADME, organism-based; parameters: dose 10 mg/kg, route oral; conditions: in vivo; outline: as §7
[26] = Volume of distribution at steady state in Beagle dog at 1 mg/kg, iv; format: ADME, organism-based, Canis lupus familiaris; parameters: dose 1 mg/kg, route intravenous; conditions: in vivo, read-out: Vdss; outline: as §6
[27] = Half life in Beagle dog at 1 mg/kg, iv; format: ADME, organism-based, Canis lupus familiaris; parameters: dose 1 mg/kg, route intravenous; conditions: in vivo; outline: as §6
Mus musculus [28] = assay: Reversal of ORL agonist-induced locomotor activity in CD1 mouse at 10 mg/kg, po after 60 mins; format: functional
Outline: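 Mice (n = 6) dosed orally at 10 mg/kg, then given an ORL1 agonist. Locomotor activity counted over 60 min against vehicle control and agonist-only groups. Result expressed as % reversal of the agonist-induced reduction in locomotion.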

[29] = Plasma clearance in Sprague-Dawley rat at 0.65 mg/kg, iv; format: ADME, organism-based; parameters: dose 0.65 mg/kg, route intravenous; outline: as §3
[30] = Half life in Sprague-Dawley rat at 0.65 mg/kg, iv; format: ADME, organism-based; parameters: dose 0.65 mg/kg, route intravenous; conditions: in vivo; outline: as §3
[31] = Volume of distribution at steady state in Sprague-Dawley rat at 0.65 mg/kg, iv; format: ADME, organism-based; parameters: dose 0.65 mg/kg, route intravenous; conditions: in vivo, read-out: Vdss; outline: as §3
[32] = biological target: Voltage-gated inwardly rectifying potassium channel KCNH2 (Homo sapiens, UniProt Q12809)
Sequence of Voltage-gated inwardly rectifying potassium channel KCNH2 (Q12809 whole entry): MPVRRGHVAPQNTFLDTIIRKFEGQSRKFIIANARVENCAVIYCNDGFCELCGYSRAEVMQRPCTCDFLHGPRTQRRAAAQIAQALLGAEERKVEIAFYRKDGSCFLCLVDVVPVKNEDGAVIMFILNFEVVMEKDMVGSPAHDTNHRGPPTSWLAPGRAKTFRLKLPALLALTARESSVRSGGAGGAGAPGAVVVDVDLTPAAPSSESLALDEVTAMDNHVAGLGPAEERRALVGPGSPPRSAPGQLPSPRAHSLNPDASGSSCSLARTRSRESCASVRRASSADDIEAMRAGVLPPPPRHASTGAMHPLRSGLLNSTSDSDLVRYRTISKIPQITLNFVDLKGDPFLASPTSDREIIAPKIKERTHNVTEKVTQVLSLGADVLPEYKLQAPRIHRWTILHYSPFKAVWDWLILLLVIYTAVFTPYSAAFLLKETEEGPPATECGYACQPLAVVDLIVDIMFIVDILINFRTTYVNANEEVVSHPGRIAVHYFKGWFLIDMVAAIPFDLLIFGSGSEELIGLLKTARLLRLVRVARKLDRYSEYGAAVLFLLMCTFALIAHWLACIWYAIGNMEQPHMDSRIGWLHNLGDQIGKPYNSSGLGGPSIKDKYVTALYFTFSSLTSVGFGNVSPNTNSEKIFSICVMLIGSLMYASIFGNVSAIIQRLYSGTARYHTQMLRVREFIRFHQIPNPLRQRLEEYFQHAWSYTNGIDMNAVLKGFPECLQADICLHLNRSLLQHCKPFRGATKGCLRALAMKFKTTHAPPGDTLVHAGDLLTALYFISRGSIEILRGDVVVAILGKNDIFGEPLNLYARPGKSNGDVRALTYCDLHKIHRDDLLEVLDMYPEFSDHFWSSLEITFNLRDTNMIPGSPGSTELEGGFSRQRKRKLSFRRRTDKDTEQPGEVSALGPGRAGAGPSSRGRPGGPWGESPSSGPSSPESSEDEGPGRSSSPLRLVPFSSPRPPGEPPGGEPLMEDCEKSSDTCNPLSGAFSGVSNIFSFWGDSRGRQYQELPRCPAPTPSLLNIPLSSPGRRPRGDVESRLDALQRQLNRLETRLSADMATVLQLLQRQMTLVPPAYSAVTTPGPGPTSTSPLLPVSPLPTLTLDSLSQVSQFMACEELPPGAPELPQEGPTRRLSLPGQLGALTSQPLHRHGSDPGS

Structure (SMILES): Cc1ccccc1C1CCN(C[C@@H]2CCc3c(C)cccc3[C@@H](O)C2)CC1 (relative stereo)
- Activity (Mus musculus [1]): inactive

Structure (SMILES): Cc1ccccc1[C@@H]1CCN(C[C@@H]2CCc3cccnc3[C@@H](O)C2)C[C@H]1CO
- Activity (Canis familiaris [5]): -0.1%
- Activity (Canis familiaris [6]): 0.1%
- Activity (Canis familiaris [7]): 11.3%

Structure (SMILES): Cc1ccccc1[C@@H]1CCN(C[C@@H]2CCc3cccnc3[C@@H](O)C2)C[C@H]1O
- AUC(0-inf) [8]: 1.6 µM·h
- Activity (Canis familiaris [5]): 0.2%
- Vd [9]: 6.3 L/kg
- concentration at 20 min (in vivo [10]): 4.9 µM
- bioavailability [11]: 11%
- pKa (physchem [12]): 7.8
- Activity (Canis familiaris [6]): 0.2%
- remaining at 0.5 h [13]: 62%
- clearance [14]: 91 mL/min/kg
- concentration at 20 min (in vivo [15]): 2260 nM
- Activity (Canis familiaris [7]): 2%
- concentration at 20 min (in vivo [16]): 17.9 µM
- half-life [17]: 54 min
- remaining at 0.5 h [18]: 6%
- PPB (Plasma): 62%
- logD (physchem [2]): 2.2

Structure (SMILES): O[C@H]1C[C@H](CN2CC[C@H](c3ccc(F)cc3Cl)[C@@H](O)C2)Cc2cccnc21
- bioavailability [19]: 13%
- clearance [20]: 19 mL/min/kg
- Activity (Canis familiaris [5]): 1.1%
- concentration at 20 min (in vivo [10]): 8.3 µM
- bioavailability [21]: 39%
- concentration at 1 h [22]: 30 nM
- IC50 (Mu-type opioid receptor): > 10 µM
- pKa (physchem [12]): 7.4
- Activity (Canis familiaris [6]): 0.9%
- AUC (Rattus norvegicus): 0.59 µM·h
- remaining at 0.5 h [13]: 93%
- IC50 [23]: > 10 µM
- concentration at 20 min (in vivo [15]): 3480 nM
- Activity (Canis familiaris [7]): 2%
- concentration at 20 min (in vivo [16]): 29.8 µM
- IC50 [24]: > 10 µM
- remaining at 0.5 h [18]: 30%
- AUC(0-inf) [25]: 2 µM·h
- Drug uptake (Brain): 0.172 nmol/g
- PPB (Plasma): 57%
- logD (physchem [2]): 2.3
- Vd [26]: 10.6 L/kg
- half-life [27]: 810 min
- Activity (Mus musculus [28]): 89%
- clearance [29]: 47 mL/min/kg
- half-life [30]: 72 min
- Vd [31]: 3.9 L/kg

Structure (SMILES): Cc1ccccc1C1CCN(C[C@@H]2CCc3cccnc3C(C)(O)C2)CC1 (stereo in doubt; form 1)
- Ki (Nociceptin receptor [4]): 24 nM

Structure (SMILES): Cc1ccccc1C1CCN(C[C@@H]2CCc3cccnc3C(C)(O)C2)CC1 (stereo in doubt; form 2)
- logD (physchem [2]): 2.9
- Ki (Nociceptin receptor [4]): 17 nM

Structure (SMILES): O[C@H]1C[C@H](CN2CCC(c3c(Cl)cccc3Cl)CC2)CCc2cccnc21
- IC50 [32]: 0.94 µM
- logD (physchem [2]): > 4
- IC50 (Nociceptin receptor [3]): 1.6 nM
- Ki (Nociceptin receptor [4]): 0.47 nM

Structure (SMILES): O[C@H]1C[C@H](CN2CCC(c3ccccc3)CC2)CCc2cccnc21
- IC50 [32]: 11 µM
- Ki (Nociceptin receptor [4]): 30 nM

Structure (SMILES): Cc1cc(F)ccc1[C@H]1CCN(C[C@@H]2Cc3cccnc3[C@@H](O)C2)C[C@@H]1O
- logD (physchem [2]): 1.9
- Ki (Nociceptin receptor [4]): 21 nM

Structure (SMILES): Cc1ccccc1[C@H]1CCN(C[C@@H]2Cc3cccnc3[C@@H](O)C2)C[C@@H]1O
- IC50 [32]: > 50 µM
- Ki (Nociceptin receptor [4]): 51 nM

Structure (SMILES): O[C@H]1C[C@H](CN2CCC(c3ccccc3Cl)CC2)CCc2cccnc21
- IC50 [32]: 1.5 µM
- IC50 (Nociceptin receptor [3]): 27 nM
- Ki (Nociceptin receptor [4]): 1.1 nM

The next lines start with results.

- logD (physchem [2]): 3
- IC50 (Nociceptin receptor [3]): 5.7 nM
- Ki (Nociceptin receptor [4]): 3.5 nM
Structure (SMILES): Cc1ccccc1[C@@H]1CCN(C[C@@H]2CCc3cccnc3[C@@H](O)C2)C[C@H]1C

- logD (physchem [2]): 2
- Ki (Nociceptin receptor [4]): 11 nM
Structure (SMILES): Cc1ccccc1C1CCN(C[C@@H]2Cc3cccnc3[C@@H](O)C2)CC1
- IC50 [32]: > 50 µM

- logD (physchem [2]): 3.1
- Ki (Nociceptin receptor [4]): 25 nM
Structure (SMILES): Cc1ccccc1C1CCN(C[C@@H]2CCc3cccnc3C3(C2)OCCO3)CC1

- IC50 (Nociceptin receptor [3]): 5 nM
- Ki (Nociceptin receptor [4]): 4.4 nM
Structure (SMILES): O[C@H]1C[C@H](CN2CC[C@H](c3ccc(F)cc3Cl)[C@@H](O)C2)CCc2cccnc21

- logD (physchem [2]): 1.3
- Ki (Nociceptin receptor [4]): 49 nM
Structure (SMILES): Cc1ccccc1C1CCN(C[C@@H]2CCc3cccnc3C(=O)C2)CC1
